In ChEMBL document CHEMBL2321827, “Allopregnanolone and pregnanolone analogues modified in the C ring: synthesis and activity” (J Med Chem, 2013):

Legend:
Format in all cases: cell-based
Cerebral cortex neuron [1] = experiment: Stimulation of [3H]flunitrazepam binding to GABA type A receptor in mouse primary cortical neurons at 100 uM after 30 mins by liquid scintillation counting analysis relative to allopregnanolone
Method in brief: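 Intact E16 mouse cortical neurons cultured 7–9 days, washed in HEPES pH 7.3, then incubated 30 min at 25 °C with 1.3–2.0 nM [3H]flunitrazepam and 100 μM compound in triplicate. Nonspecific binding was defined with 20 μM diazepam and radioactivity counted by scintillation. Binding increase is given as % of the maximal effect of 60 μM allopregnanolone, mean ± sd, n = 2–4.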

[2] = Stimulation of [3H]flunitrazepam binding to GABA type A receptor in mouse primary cortical neurons after 30 mins by liquid scintillation counting analysis; conditions: cerebral cortex neuron
Method in brief: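 Cortical neurons from E16 mouse embryos, cultured 7–9 days with FUdR/uridine against glia, then washed in HEPES buffer pH 7.3. Intact cells were incubated with 1.3–2.0 nM [3H]flunitrazepam and compound (1 nM–300 μM, ≥6 concentrations, triplicate, final DMSO 100 μM) for 30 min at 25 °C. Nonspecific binding used 20 μM diazepam. EC50 came from a sigmoid fit, mean ± sd, n = 2–4.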

Cerebral cortex neuron [3] = experiment: Stimulation of [3H]flunitrazepam binding to GABA type A receptor in primary cortical neurons relative to allopregnanolone

Structure (SMILES) | Emax (Cerebral cortex neuron [1]) [%] | EC50 [2] [µM] | Activity (Cerebral cortex neuron [3]) [%]
CC(=O)[C@H]1CC[C@H]2[C@@H]3CC[C@H]4C[C@H](O)CC[C@]4(C)[C@H]3[C@@H](O)C[C@]12C | 117 | 32 | –
CC(=O)[C@H]1CC[C@H]2[C@@H]3CC[C@H]4C[C@H](O)CC[C@]4(C)[C@H]3C[C@@H](N)[C@]12C | 0 | > 300 | –
C=C1C[C@]2(C)[C@@H](C(C)=O)CC[C@H]2[C@@H]2CC[C@@H]3C[C@H](O)CC[C@]3(C)[C@@H]12 | 28 | 37.5 | –
CC(=O)[C@H]1CC[C@H]2[C@@H]3CC[C@H]4C[C@H](O)CC[C@]4(C)[C@H]3[C@@H](C)C[C@]12C | 97 | 8 | –
CC(=O)[C@H]1CC[C@H]2[C@@H]3CC[C@@H]4C[C@H](O)CC[C@]4(C)C3=C(C)C[C@]12C | 97 | 3 | –
CC(=O)[C@H]1CC[C@H]2[C@@H]3CC[C@@H]4C[C@H](O)CC[C@]4(C)[C@H]3C(=O)C[C@]12C [RENANOLONE] | 42 | 94 | –
CC(=O)N[C@@H]1C[C@H]2[C@@H](CC[C@H]3C[C@H](O)CC[C@@]32C)[C@@H]2CC[C@H](C(C)=O)[C@@]12C | 0 | > 100 | –
CC(=O)[C@H]1CC[C@H]2[C@@H]3CC[C@H]4C[C@H](O)CC[C@]4(C)[C@H]3[C@H](N)C[C@]12C | 45 | 154 | –
CC(=O)[C@H]1CC[C@H]2[C@@H]3CC[C@H]4C[C@H](O)CC[C@]4(C)[C@H]3C[C@H](O)[C@]12C | 60 | 46 | –
CC(=O)[C@H]1CC[C@H]2[C@@H]3CC[C@@H]4C[C@@](O)(C#Cc5ccccc5)CC[C@]4(C)[C@H]3[C@](O)(C#Cc3ccccc3)C[C@]12C | 0 | > 100 | –
CC(=O)[C@H]1CC[C@H]2[C@@H]3CC[C@H]4C[C@H](O)CC[C@]4(C)[C@H]3C(=O)C[C@]12C [ALFAXALONE] | 92 | 4.6 | –
CC(=O)[C@H]1CC[C@H]2[C@@H]3CC[C@H]4C[C@H](O)CC[C@]4(C)[C@H]3C[C@@H](O)[C@]12C | 28 | 173 | –
CC(=O)[C@H]1CC[C@H]2[C@@H]3CC[C@H]4C[C@H](N)CC[C@]4(C)[C@H]3CC[C@]12C | – | – | 56
C#C[C@]1(O)C[C@]2(C)[C@@H](C(C)=O)CC[C@H]2[C@@H]2CC[C@H]3C[C@H](O)CC[C@]3(C)[C@H]21 | 87 | 32 | –
CC(=O)[C@H]1CC[C@H]2[C@@H]3CC[C@@H]4C[C@H](O)CC[C@]4(C)[C@H]3[C@](O)(C#Cc3ccccc3)C[C@]12C | 116 | 1.2 | –
C#C[C@]1(O)C[C@]2(C)[C@@H](C(C)=O)CC[C@H]2[C@@H]2CC[C@@H]3C[C@H](O)CC[C@]3(C)[C@H]21 | 91 | 14 | –
C=C1C[C@]2(C)[C@@H](C(C)=O)CC[C@H]2[C@@H]2CC[C@H]3C[C@H](O)CC[C@]3(C)[C@@H]12 | 102 | 1.2 | –
CC(=O)[C@H]1CC[C@H]2[C@@H]3CC[C@@H]4C[C@H](O)CC[C@]4(C)[C@H]3[C@@H](C)C[C@]12C | 71 | 14 | –
CC(=O)[C@H]1CC[C@H]2[C@@H]3CC[C@H]4C[C@H](O)CC[C@]4(C)[C@H]3[C@H](O)C[C@]12C | 28 | > 300 | –
CC(=O)[C@H]1CC[C@H]2[C@@H]3CC[C@@H]4C[C@H](O)CC[C@]4(C)[C@H]3[C@@H](O)C[C@]12C | 25 | > 300 | –
CC(=O)[C@H]1CC[C@H]2[C@@H]3CC[C@H]4C[C@H](O)CC[C@]4(C)[C@H]3[C@@H](N)C[C@]12C | 140 | 5.9 | –
CC(=O)[C@H]1CC[C@H]2[C@@H]3CC[C@@H]4C[C@H](O)CC[C@]4(C)[C@H]3[C@H](O)C[C@]12C | 43 | 71 | –
CC(=O)[C@H]1CC[C@H]2[C@@H]3CC[C@H]4C[C@H](O)CC[C@]4(C)[C@H]3[C@@H]3O[C@@H]3[C@]12C | 9 | > 300 | –
C#C[C@@]1(O)CC[C@@]2(C)[C@H](CC[C@H]3[C@@H]4CC[C@H](C(C)=O)[C@@]4(C)C[C@@](O)(C#C)[C@@H]32)C1 | 61 | 75 | –
CC(=O)[C@H]1CC[C@H]2[C@@H]3CC[C@H]4C[C@H](O)CC[C@]4(C)[C@H]3C=C[C@]12C | 67 | 7.4 | –
